Data reported in ChEMBL document CHEMBL4342520, “Discovery, Structure-Activity Relationship, and Biological Activity of Histone-Competitive Inhibitors of Histone Acetyltransferases P300/CBP” (J Med Chem, 2020).
Calls of active or inactive are those of the source. The calls are words filed in the database; no cut-off is given here.

Columns and labels:
[1] = target: T1, Histone acetyltransferase p300 (Homo sapiens, UniProt Q09472); test: (§1) Inhibition of recombinant human GST-tagged p300 HAT domain (1195 to 1673 residues) expressed in Escherichia coli BL21 codon plus cells using Histone H3 peptide (1 to 21) and [3H]acetyl-CoA as substrate preincubated with enzyme for 10 mins followed by substrate addition and measured after 30 mins by scintillation counting method
T1 sequence (Q09472 whole entry, the tested form may be a part): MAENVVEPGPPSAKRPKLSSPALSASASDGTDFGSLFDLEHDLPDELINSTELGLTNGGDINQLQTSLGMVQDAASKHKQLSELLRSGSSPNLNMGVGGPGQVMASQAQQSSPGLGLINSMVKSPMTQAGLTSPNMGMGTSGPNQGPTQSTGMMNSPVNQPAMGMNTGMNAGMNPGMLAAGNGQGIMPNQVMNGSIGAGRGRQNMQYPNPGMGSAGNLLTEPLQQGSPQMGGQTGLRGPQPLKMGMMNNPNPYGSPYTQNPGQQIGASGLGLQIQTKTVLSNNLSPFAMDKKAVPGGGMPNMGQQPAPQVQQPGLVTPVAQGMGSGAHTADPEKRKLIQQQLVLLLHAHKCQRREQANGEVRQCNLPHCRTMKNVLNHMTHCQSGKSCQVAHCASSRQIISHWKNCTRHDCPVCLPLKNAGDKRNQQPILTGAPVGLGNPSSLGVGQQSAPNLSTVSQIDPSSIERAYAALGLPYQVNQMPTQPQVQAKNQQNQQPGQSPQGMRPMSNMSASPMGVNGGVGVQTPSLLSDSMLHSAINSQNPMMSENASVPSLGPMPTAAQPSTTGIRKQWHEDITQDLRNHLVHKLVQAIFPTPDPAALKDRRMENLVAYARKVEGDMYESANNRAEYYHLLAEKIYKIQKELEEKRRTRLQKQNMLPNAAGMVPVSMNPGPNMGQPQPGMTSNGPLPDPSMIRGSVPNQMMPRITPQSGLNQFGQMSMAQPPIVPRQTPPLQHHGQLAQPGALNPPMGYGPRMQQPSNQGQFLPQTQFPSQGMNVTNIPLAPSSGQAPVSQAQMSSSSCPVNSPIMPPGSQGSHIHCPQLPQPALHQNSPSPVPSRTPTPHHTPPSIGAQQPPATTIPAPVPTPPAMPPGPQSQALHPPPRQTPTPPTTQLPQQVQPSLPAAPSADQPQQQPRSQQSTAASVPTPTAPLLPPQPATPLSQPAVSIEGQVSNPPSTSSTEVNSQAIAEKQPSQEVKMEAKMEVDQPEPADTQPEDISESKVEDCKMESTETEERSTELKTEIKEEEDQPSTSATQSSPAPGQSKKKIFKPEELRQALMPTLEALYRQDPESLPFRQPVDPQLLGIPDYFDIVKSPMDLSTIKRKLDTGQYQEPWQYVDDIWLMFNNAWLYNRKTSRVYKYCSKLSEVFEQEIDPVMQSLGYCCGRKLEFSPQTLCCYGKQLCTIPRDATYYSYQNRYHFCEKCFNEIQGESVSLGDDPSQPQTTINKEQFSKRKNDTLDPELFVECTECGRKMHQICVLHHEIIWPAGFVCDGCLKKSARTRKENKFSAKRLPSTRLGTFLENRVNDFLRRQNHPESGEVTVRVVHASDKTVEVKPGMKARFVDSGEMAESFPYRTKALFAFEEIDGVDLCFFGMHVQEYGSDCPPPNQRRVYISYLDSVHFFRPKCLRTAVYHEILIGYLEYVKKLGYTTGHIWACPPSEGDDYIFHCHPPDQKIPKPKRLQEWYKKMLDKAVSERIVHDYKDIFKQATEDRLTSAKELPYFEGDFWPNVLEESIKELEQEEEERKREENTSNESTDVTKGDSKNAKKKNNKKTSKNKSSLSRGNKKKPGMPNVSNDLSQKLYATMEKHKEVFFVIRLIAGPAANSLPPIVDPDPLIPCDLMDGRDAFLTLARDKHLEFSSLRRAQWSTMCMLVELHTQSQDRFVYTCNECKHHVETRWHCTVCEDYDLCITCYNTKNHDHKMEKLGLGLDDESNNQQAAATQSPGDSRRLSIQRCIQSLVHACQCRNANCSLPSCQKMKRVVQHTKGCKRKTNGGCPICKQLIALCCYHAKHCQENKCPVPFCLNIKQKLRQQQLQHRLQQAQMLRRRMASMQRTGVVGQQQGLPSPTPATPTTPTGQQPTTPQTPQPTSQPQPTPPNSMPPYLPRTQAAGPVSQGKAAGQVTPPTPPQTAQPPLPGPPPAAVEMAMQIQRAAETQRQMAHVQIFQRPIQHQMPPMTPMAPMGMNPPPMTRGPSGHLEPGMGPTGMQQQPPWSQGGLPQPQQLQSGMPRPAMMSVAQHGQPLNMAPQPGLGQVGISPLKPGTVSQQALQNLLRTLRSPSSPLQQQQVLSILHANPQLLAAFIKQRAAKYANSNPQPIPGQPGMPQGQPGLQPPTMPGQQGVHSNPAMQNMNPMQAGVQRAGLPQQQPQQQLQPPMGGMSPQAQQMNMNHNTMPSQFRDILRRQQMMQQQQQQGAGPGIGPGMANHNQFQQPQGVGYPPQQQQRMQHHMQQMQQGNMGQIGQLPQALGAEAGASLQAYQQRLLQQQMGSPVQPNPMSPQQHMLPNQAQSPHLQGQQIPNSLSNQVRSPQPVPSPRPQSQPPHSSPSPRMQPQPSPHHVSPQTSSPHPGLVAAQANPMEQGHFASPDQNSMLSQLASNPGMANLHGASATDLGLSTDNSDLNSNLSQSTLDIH
Procedure, shortened: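 The compound (100 nM to 10 µM) was preincubated with p300-HAT (10 nM) for 10 min at 25 °C in 50 mM phosphate buffer pH 7.0 with 0.01% Brij-35. Incorporation of [3H]acetyl from Ac-CoA into histone H3 (1-21) peptide was captured on filter paper, washed with 50 mM NaHCO3 and counted by scintillation. IC50 came from a sigmoidal dose-response fit, mean of at least three experiments.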

[2] = target: T1, Histone acetyltransferase p300; test: as §1, with “cells at 10 uM” for “cells”, “method relative to control” for “method”
MCF7 [3] = test: Antiproliferative activity against human tamoxifen-resistant MCF7 cells assessed as reduction in cell viability incubated for 6 days by Celigo-insitu cell cytometer analysis; conditions: MCF7, 144 h
MCF7 [4] = test: Antiproliferative activity against human MCF7 cells assessed as reduction in cell viability incubated for 6 days by Celigo-insitu cell cytometer analysis; conditions: MCF7, 144 h
[5] = Antiproliferative activity against human MDAPanc28 cells assessed as reduction in cell viability incubated for 5 days by MTT assay; conditions: MDA-Panc-28, 120 h
[6] = target: T2, CREB-binding protein/Histone acetyltransferase p300 (Homo sapiens) (UniProt Q09472+Q92793); test: Inhibition of p300/CBP HAT domain in human Kasumi-1 cells assessed as reduction in H3K9 acetylation at 5 to 10 uM incubated for 12 hrs by Western blot analysis; assay type: cell-based
T2 sequence (Q09472 whole entry, looked up, the tested form may be a part): as the sequence (Q09472 whole entry, the tested form may be a part) above
T2 sequence (Q92793 whole entry, looked up, the tested form may be a part): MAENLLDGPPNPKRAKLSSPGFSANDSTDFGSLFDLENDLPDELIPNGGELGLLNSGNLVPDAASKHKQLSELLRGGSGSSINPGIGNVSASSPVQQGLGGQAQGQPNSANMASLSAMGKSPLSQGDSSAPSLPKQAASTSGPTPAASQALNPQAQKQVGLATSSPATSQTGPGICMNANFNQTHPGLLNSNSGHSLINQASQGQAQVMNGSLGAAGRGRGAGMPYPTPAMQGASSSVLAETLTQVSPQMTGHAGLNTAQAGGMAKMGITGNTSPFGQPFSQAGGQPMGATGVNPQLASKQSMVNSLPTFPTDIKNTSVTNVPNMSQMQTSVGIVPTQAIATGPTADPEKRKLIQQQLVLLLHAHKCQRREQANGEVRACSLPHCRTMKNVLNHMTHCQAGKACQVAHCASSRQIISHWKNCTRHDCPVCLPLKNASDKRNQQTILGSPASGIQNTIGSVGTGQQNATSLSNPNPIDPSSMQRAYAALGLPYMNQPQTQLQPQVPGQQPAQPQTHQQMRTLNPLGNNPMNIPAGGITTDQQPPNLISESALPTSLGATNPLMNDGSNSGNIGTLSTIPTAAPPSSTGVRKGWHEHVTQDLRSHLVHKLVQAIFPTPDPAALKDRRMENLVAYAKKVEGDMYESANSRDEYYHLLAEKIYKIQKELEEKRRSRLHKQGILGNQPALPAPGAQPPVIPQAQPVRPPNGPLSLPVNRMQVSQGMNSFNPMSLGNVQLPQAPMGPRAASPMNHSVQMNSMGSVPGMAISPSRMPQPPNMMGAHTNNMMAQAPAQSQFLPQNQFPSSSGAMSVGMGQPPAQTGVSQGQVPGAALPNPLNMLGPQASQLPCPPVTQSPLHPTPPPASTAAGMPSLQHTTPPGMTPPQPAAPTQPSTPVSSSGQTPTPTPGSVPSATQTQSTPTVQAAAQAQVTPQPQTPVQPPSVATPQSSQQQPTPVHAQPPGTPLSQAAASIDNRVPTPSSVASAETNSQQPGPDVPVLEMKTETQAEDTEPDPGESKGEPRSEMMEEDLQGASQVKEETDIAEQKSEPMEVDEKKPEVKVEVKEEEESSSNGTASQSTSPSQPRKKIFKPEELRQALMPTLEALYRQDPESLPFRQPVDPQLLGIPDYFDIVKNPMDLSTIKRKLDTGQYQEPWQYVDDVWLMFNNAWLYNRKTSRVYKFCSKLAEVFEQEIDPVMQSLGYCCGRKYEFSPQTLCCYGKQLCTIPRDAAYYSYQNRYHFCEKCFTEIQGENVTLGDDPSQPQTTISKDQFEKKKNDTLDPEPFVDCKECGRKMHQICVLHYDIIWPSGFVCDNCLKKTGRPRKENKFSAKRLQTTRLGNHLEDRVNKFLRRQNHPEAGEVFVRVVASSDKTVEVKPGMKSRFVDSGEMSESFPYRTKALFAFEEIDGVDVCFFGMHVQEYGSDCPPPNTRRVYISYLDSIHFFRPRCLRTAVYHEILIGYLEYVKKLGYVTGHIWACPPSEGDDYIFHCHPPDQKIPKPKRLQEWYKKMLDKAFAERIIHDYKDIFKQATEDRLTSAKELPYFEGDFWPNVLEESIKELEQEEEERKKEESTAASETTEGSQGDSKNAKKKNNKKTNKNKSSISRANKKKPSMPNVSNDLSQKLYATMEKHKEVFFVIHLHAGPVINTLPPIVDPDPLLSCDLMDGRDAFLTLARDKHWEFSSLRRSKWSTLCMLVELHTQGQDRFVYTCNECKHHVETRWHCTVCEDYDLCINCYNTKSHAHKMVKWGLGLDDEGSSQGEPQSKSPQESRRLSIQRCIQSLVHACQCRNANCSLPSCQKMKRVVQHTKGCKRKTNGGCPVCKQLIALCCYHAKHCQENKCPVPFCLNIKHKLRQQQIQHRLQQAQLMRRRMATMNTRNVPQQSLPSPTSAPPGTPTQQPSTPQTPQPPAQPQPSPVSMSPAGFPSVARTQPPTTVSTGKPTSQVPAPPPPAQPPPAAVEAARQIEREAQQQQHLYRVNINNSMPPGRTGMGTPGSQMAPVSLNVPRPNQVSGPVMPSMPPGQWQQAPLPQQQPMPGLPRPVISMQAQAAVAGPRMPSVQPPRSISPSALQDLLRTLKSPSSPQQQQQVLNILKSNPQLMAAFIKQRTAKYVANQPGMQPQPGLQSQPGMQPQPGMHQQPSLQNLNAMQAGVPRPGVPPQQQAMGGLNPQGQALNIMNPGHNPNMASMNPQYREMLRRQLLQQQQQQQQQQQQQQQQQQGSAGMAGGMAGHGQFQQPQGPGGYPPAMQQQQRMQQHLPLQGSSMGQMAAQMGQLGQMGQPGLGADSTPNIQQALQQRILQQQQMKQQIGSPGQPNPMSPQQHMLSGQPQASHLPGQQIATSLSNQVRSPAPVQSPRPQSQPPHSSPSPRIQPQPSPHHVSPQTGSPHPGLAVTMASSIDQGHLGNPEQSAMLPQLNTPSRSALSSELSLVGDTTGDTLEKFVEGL
Procedure, shortened: (§2)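 Kasumi-1 cells (10^6 per well) were treated with compound at 0, 5 and 10 µM for 12 h. Total histones were extracted, and 2 µg was run on SDS-PAGE and blotted to PVDF. Blots were probed for H3K9Ac, H3K18Ac, H3K27Ac and total H3, then with an anti-rabbit IgG secondary.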

[7] = target: T2, CREB-binding protein/Histone acetyltransferase p300 (Homo sapiens); test: Inhibition of p300/CBP HAT domain in human Kasumi-1 cells assessed as reduction in H3K27 acetylation at 5 to 10 uM incubated for 12 hrs by Western blot analysis; assay type: cell-based; procedure, shortened: as §2
PANC-1 = test: Antiproliferative activity against human PANC1 cells assessed as reduction in cell viability incubated for 5 days by MTT assay; conditions: PANC-1, 120 h
Kasumi 1 = test: Antiproliferative activity against human Kasumi-1 cells assessed as reduction in cell viability incubated for 5 days by XTT assay; conditions: Kasumi 1, 120 h
[8] = target: T1, Histone acetyltransferase p300; test: Inhibition of His6-tagged p300 HAT domain (unknown origin) assessed as disruption of p300 and Histone H4 (1-21) peptide interaction incubated for 1 hr by Alpha assay
Procedure, shortened: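 Varying compound concentrations were added in PBS with 0.5% BSA for 1 h. Signal was read with excitation at 680 nm and emission at 570 nm. A biotinylated His6 peptide served as an interference counter-control. IC50 came from a sigmoidal fit.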

[9] = target: T2, CREB-binding protein/Histone acetyltransferase p300 (Homo sapiens); test: Inhibition of p300/CBP HAT domain in human Kasumi-1 cells assessed as reduction in H3K18 acetylation at 5 to 10 uM incubated for 12 hrs by Western blot analysis; assay type: cell-based; procedure, shortened: as §2
[10] = Inhibition of p300 HAT domain (1287-1652 residues) (unknown origin) harboring regulatory auto-acetylation loop deletion mutant and M1652G mutant using H4-15 peptide as substrate preincubated with enzyme and substrate for 10 mins followed by addition of [12C]acetylCoA and [14C]acetylCoA for 10 mins by phosphor-imaging analysis; design: species or system Homo sapiens
[11] = target: Lysine-specific histone demethylase 1A (Homo sapiens) (UniProt O60341); test: Inhibition of LSD1 (unknown origin) at 50 uM
[12] = target: Histone acetyltransferase KAT2B (Homo sapiens, UniProt Q92831); test: (§3) Inhibition of recombinant human GST-tagged PCAF expressed in Escherichia coli BL21 codon plus cells using Histone H3 peptide (1 to 21) and [3H]acetyl-CoA as substrate preincubated with enzyme for 10 mins followed by substrate addition and measured after 30 mins by scintillation counting method
Procedure, shortened: (§4)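 CBP, PCAF and Myst3 HAT proteins were prepared like GST-p300-HAT: expressed in E. coli BL21-CodonPlus, purified on glutathione resin, then by gel filtration. Inhibition was measured in the same radiometric filter assay with [3H]Ac-CoA and histone H3 (1-21) peptide, read by scintillation counting.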

CREB-binding protein = CREB-binding protein (Homo sapiens, UniProt Q92793); test: as §3, with “CBP HAT domain” for “PCAF”; procedure, shortened: as §4
Sequence of CREB-binding protein (Q92793 whole entry, the tested form may be a part): as the sequence (Q92793 whole entry, looked up, the tested form may be a part) above

[13] = target: Histone acetyltransferase KAT6A (Homo sapiens, UniProt Q92794); test: Inhibition of recombinant human GST-tagged Myst3 expressed in Escherichia coli BL21 codon plus cells using Histone H3 peptide (1 to 21) and [3H]acetyl-CoA as substrate preincubated with enzyme for 10 mins followed by substrate addition and measured after 30 mins by scintillation counting method; procedure, shortened: as §4

SMILES | IC50 [1] | inhibition [2] | further results
c1ccc(-c2cccc(-c3cc(CNCC4CCNCC4)sc3-c3cccc(-c4ccccc4)c3)c2)cc1 | > 10 µM | 18% | –
c1cc(-c2ccc(-c3cc(CNCC4CCNCC4)sc3-c3ccc(-c4ccoc4)cc3)cc2)co1 | 1.7 µM | – | –
CCCCc1ccc(-c2cc(CNCC3CCNCC3)sc2-c2ccc(CCCC)cc2)cc1 | > 10 µM | 10% | –
COc1ccc(-c2ccc(-c3cc(CNCC4CCNCC4)sc3-c3ccc(-c4ccc(OC)cc4)cc3)cc2)cc1 | 7.4 µM | – | –
CC(C)(C)c1ccc(-c2csc(CNCC3CCNCC3)n2)cc1 | – | 10% | –
CC(C)(C)c1ccc(-c2sc(C(=O)NCC3CCNCC3)cc2-c2cccnc2)cc1 | > 10 µM | 31% | –
CC(C)(C)c1ccc(-c2cc(CN3CCOCC3)sc2-c2ccc(C(C)(C)C)cc2)cc1 | > 10 µM | 20% | –
O=C(NCC1CCNCC1)c1cc(-c2ccc(CN3CCCCC3)cc2)c(-c2ccc(-c3ccoc3)cc2)s1 | 1.6 µM | – | –
NCc1ccc(-c2cc(CNCC3CCNCC3)sc2-c2ccc(CN)cc2)cc1 | > 10 µM | 0% | EC50 (MCF7 [3]): > 30 µM; EC50 (MCF7 [4]): > 30 µM; EC50 [5]: > 30 µM; inhibition [6]: inactive; inhibition [7]: inactive; EC50 (PANC-1): > 30 µM; EC50 (Kasumi 1): > 30 µM; inhibition [8]: inactive; inhibition [9]: inactive
CC(C)(C)c1ccc(-c2cc(CNCC3CCNCC3)sc2-c2ccc(CN)cc2)cc1 | 2 µM | – | –
CC(C)(C)c1ccc(-c2cc(CNCCCN)sc2-c2ccc(C(C)(C)C)cc2)cc1 | 3 µM | – | –
CC(C)(C)c1ccc(-c2cc(CNC3CCNCC3)sc2-c2ccc(C(C)(C)C)cc2)cc1 | 5 µM | – | –
O=C(NCC1CCNCC1)c1cc(-c2ccc(-c3ccoc3)cc2)c(-c2ccc(-c3ccoc3)cc2)s1 | 1.6 µM | – | –
CC(C)(C)c1ccc(-c2sc(C(=O)NCC3CCNCC3)cc2-c2ccc(CN3CCNCC3)cc2)cc1 | > 10 µM | 12% | –
CC(C)(C)c1ccc(-c2sc(CNCC3CCNCC3)c(Br)c2-c2ccc(C(C)(C)C)cc2)cc1 | 1.8 µM | – | –
COc1ccc(-c2ccc(-c3cc(C(=O)NCC4CCNCC4)sc3-c3ccc(-c4ccc(OC)cc4)cc3)cc2)cc1 | 2.8 µM | – | –
CC(C)(C)c1ccc(-c2sc(CNCC3CCNCC3)cc2-c2ccc(-c3ccoc3)cc2)cc1 | 5.8 µM | – | –
COc1ccc(-c2cc(CNCC3CCNCC3)sc2-c2ccc(OC)c(OC)c2)cc1OC | > 10 µM | 0% | EC50 (MCF7 [3]): > 30 µM; EC50 (MCF7 [4]): > 30 µM; EC50 [5]: > 30 µM; EC50 (PANC-1): > 30 µM; EC50 (Kasumi 1): 18.7 µM

SMILES | IC50 [1] | inhibition [2] | further results
CC(C)(C)c1ccc(-c2sc(C(=O)NCC3CCNCC3)cc2-c2ccoc2)cc1 | > 10 µM | 36% | –
CC(C)(C)c1ccc(-c2cc(COCC3CCNCC3)sc2-c2ccc(C(C)(C)C)cc2)cc1 | > 10 µM | 0% | –
CC1=NN(c2ccc(C(=O)O)cc2)C(=O)/C1=C\c1ccc(-c2cc(C)c(C)cc2[N+](=O)[O-])o1 | – | – | IC50 [10]: 1.6 µM
CC(C)(C)c1ccc(-c2cc(CN3CCNCC3)sc2-c2ccc(C(C)(C)C)cc2)cc1 | > 10 µM | 5% | –
CC(C)(C)c1ccc(-c2cc(CNCCCCCCN)sc2-c2ccc(C(C)(C)C)cc2)cc1 | 1.4 µM | – | –
CC(C)(C)c1ccc(-c2nc(C(=O)NCC3CCNCC3)sc2-c2ccc(C(C)(C)C)cc2)cc1 | 2.4 µM | – | –
OCc1ccc(-c2cc(CNCC3CCNCC3)sc2-c2ccc(CO)cc2)cc1 | > 10 µM | 22% | –
CC(C)(C)c1ccc(-c2sc(C(=O)NCC3CCNCC3)cc2-c2ccc(CN)cc2)cc1 | 10 µM | – | –
CC(C)(C)c1ccc(-c2cc(C(=O)NCC3CCNCC3)sc2-c2ccc(C(C)(C)C)cc2)cc1 | 8.6 µM | – | inhibition [11]: inactive
CC(C)(C)c1ccc(-c2sc(CNCC3CCNCC3)cc2-c2ccc(CN)cc2)cc1 | > 10 µM | 35% | –
CC(C)(C)c1ccc(-c2csc(C(=O)NCC3CCNCC3)n2)cc1 | – | 18% | –
CC(C)(C)c1ccc(-c2cc(CNCCC3CCNCC3)sc2-c2ccc(C(C)(C)C)cc2)cc1 | 2.2 µM | – | –
CC(C)(C)c1ccc(-c2cc(CNCC3CCNCC3)sc2-c2ccc(C(C)(C)C)cc2)cc1 | – | – | EC50 (MCF7 [3]): 3.4 µM; EC50 (MCF7 [4]): 2.8 µM; EC50 [5]: 2.8 µM; IC50 [12]: > 50 µM; IC50 (CREB-binding protein): 1.2 µM; EC50 (PANC-1): 1 µM; inhibition [11]: inactive; EC50 (Kasumi 1): 2.6 µM; IC50 [13]: > 50 µM
CC(C)(C)c1ccc(-c2nc(CNCC3CCNCC3)sc2-c2ccc(C(C)(C)C)cc2)cc1 | 8.6 µM | – | –
c1cc(-c2cc(CNCC3CCNCC3)sc2-c2ccoc2)co1 | > 10 µM | 23% | –
c1cc(-c2ccc(-c3cc(CNCC4CCNCC4)sc3-c3ccc(CN4CCCCC4)cc3)cc2)co1 | 4.6 µM | – | –
CC(C)(C)c1ccc(-c2sc(C(=O)NCC3CCNCC3)cc2-c2ccc(-c3ccoc3)cc2)cc1 | 7.4 µM | – | –
c1cc(-c2ccc(-c3ncc(CNCC4CCNCC4)nc3-c3ccc(-c4ccoc4)cc3)cc2)co1 | – | 25% | –
